In ChEMBL document CHEMBL1138349 (J Med Chem, 2007):

Assays:
[1] = target: T1, Muscarinic acetylcholine receptor M1 (Homo sapiens, UniProt P11229); experiment: Displacement of [N-methyl-3H]scopolamine from human recombinant muscarinic M1 receptor expressed in CHO cells; type: cell-based
T1 sequence (P11229 whole entry): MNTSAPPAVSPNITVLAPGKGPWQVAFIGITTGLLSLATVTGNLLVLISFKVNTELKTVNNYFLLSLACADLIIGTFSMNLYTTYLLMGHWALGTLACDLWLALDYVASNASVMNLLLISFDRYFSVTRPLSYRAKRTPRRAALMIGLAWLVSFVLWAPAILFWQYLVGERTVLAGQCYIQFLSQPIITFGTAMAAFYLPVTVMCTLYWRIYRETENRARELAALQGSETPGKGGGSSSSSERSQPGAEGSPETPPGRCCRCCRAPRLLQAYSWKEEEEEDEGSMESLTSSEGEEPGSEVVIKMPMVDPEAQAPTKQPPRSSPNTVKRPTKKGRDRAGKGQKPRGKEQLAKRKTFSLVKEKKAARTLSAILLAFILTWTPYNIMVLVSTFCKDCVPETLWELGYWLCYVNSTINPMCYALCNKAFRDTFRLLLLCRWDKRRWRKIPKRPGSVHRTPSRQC

hERG (KCNH2) = hERG (KCNH2) (Homo sapiens, UniProt Q12809); experiment: Inhibition of human hERG current at 1 uM
Chain of hERG (KCNH2) (Q12809 whole entry): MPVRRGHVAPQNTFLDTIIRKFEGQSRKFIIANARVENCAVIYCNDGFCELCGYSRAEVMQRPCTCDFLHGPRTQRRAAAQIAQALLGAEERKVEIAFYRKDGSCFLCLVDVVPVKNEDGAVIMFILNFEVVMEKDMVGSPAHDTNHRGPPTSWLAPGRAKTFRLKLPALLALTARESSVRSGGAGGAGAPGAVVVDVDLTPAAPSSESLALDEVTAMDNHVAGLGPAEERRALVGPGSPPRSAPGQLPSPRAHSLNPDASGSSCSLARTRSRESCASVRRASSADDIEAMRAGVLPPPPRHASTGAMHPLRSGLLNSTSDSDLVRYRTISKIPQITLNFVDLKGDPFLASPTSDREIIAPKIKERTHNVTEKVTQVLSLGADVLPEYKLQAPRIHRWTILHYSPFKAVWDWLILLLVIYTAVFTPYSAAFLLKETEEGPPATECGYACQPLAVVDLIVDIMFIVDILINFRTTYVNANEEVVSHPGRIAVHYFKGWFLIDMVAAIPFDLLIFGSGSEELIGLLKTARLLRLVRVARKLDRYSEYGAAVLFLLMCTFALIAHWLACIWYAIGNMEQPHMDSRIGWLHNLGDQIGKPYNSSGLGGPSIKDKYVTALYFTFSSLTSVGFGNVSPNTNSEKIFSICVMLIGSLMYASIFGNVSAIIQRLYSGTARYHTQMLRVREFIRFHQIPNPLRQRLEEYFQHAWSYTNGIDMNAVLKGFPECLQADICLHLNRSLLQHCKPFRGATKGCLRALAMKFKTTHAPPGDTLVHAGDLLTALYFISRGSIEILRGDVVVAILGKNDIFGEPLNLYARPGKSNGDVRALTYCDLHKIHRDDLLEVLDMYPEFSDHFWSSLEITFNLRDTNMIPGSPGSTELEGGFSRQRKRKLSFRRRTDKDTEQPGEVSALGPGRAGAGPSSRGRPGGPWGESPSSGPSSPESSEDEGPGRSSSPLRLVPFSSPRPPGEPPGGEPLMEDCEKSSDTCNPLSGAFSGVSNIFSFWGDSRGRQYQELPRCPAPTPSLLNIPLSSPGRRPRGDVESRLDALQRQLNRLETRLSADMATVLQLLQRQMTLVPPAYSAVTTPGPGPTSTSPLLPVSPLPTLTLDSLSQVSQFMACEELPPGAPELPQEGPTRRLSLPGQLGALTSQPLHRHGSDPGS

[2] = Half life in rat at 5 mg/kg, po; type: ADME, organism-based; set-up: dose 5 mg/kg, route oral; conditions: in vivo
[3] = Total mean residence time in cynomolgus monkey at 5 mg/kg, po; type: ADME, organism-based, Macaca fascicularis; set-up: dose 5 mg/kg, route oral; conditions: in vivo
[4] = Oral bioavailability in rat at 5 mg/kg; type: ADME, organism-based; conditions: in vivo
Mus musculus [5] = experiment: Reduction in plasma glucose excursion in db/db C57BL/KSJ mouse at 1 mg/kg, po by oral glucose tolerance test; conditions: read-out: Inhibition
[6] = Aqueous solubility at pH 7.4; type: physicochemical; conditions: buffer
Summary of the method: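 Solubility was measured in aqueous medium at physiological pH 7.4, using a crystalline modification of the free base.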

Rattus norvegicus = experiment: Inhibition of plasma DPP4 activity in Han Wistar rat at 1 mg/kg, po after 7 hrs; conditions: read-out: Inhibition
[7] = Clearance in rat at 5 mg/kg, po and 5 mg/kg, iv; type: ADME, organism-based; conditions: in vivo
[8] = Distribution coefficient, log D at pH 7.4; type: physicochemical; conditions: octanol/water
Mus musculus [9] = experiment: Reduction in plasma glucose excursion in db/db C57BL/KSJ mouse at 0.1 mg/kg, po by oral glucose tolerance test; conditions: read-out: Inhibition
[10] = Total mean residence time in rat at 5 mg/kg, po; type: ADME, organism-based; set-up: dose 5 mg/kg, route oral; conditions: in vivo
Rhesus monkey = experiment: Inhibition of plasma DPP4 activity in rhesus monkey at 1 mg/kg, po after 7 hrs; conditions: Macaca mulatta, read-out: Inhibition
[11] = Half life in cynomolgus monkey at 5 mg/kg, po; type: ADME, organism-based, Macaca fascicularis; set-up: dose 5 mg/kg, route oral; conditions: in vivo
[12] = Volume of distribution at steady state in cynomolgus monkey at 5 mg/kg, po and 1.5 mg/kg, iv; type: ADME, organism-based, Macaca fascicularis; conditions: in vivo, read-out: Vdss
[13] = Dissociation constant, pKa corresponding to the protonation of the quinazoline; type: physicochemical
[14] = Volume of distribution at steady state in rat at 5 mg/kg, po and 5 mg/kg, iv; type: ADME, organism-based; conditions: in vivo, read-out: Vdss
Canis familiaris = experiment: Inhibition of plasma DPP4 activity in Beagle dog at 1 mg/kg, po after 7 hrs; conditions: Canis lupus familiaris, read-out: Inhibition
[15] = Oral bioavailability in cynomolgus monkey at 5 mg/kg; type: ADME, organism-based, Macaca fascicularis; conditions: in vivo
Mus musculus [16] = experiment: Inhibition of plasma DPP4 activity in db/db C57BL/KSJ mouse at 1 mg/kg, po after 30 mins of glucose administration; conditions: 0.5 h, read-out: Inhibition
[17] = Clearance in cynomolgus monkey at 5 mg/kg, po and 1.5 mg/kg, iv; type: ADME, organism-based, Macaca fascicularis; conditions: in vivo
[18] = Dissociation constant, pKa corresponding to the protonation of the primary amino group; type: physicochemical

## CC#CCn1c(N2CCC[C@@H](N)C2)nc2c1c(=O)n(Cc1nc(C)cc3ccccc13)c(=O)n2C
[1]
  IC50: 0.43 µM
hERG (KCNH2)
  residual activity at 1 µM: 78%

## CC#CCn1c(N2CCC[C@@H](N)C2)nc2c1c(=O)n(Cc1nc(C)c3ccccc3n1)c(=O)n2C [LINAGLIPTIN]
[2]
  half-life: 35.9 h
[3]
  MRT: 17.4 h
[4]
  bioavailability: 50.7%
Mus musculus [5]
  inhibition in vivo at 1 mg/kg: 66%
[1]
  IC50: 0.295 µM
[6]
  solubility: > 5 mg/mL
Rattus norvegicus
  inhibition in vivo at 1 mg/kg: > 70%
[7]
  clearance: 2.24 L/h/kg
[8]
  logD: 0.4
Mus musculus [9]
  inhibition in vivo at 0.1 mg/kg: 15%
[10]
  MRT: 14.3 h
Rhesus monkey
  inhibition in vivo at 1 mg/kg: > 70%
[11]
  half-life: 41.4 h
[12]
  Vd: 15.8 L/kg
[13]
  pKa: 1.9
[14]
  Vd: 5.4 L/kg
Canis familiaris
  inhibition in vivo at 1 mg/kg: > 70%
[15]
  bioavailability: 50.1%
Mus musculus [16]
  inhibition in vivo at 1 mg/kg: 76%
[17]
  clearance: 0.948 L/h/kg
[18]
  pKa: 8.6

## CC(C)=CCn1c(N2CCC[C@H](N)C2)nc2c1c(=O)n(CC(=O)c1ccccc1)c(=O)n2C
[1]
  IC50: 0.05 µM

## CC#CCn1c(N2CCC[C@@H](N)C2)nc2c1c(=O)n(CC(=O)c1ccccc1)c(=O)n2C
[1]
  IC50: 6.16 µM

## CC(C)=CCn1c(N2CCC[C@@H](N)C2)nc2c1c(=O)n(Cc1nccc3ccccc13)c(=O)n2C
[1]
  IC50: 0.005 µM
hERG (KCNH2)
  residual activity at 1 µM: 51%

## CC#CCn1c(N2CCC[C@H](N)C2)nc2c1c(=O)n(CC(=O)c1ccccc1)c(=O)n2C
[1]
  IC50: 1.13 µM

## CC(C)=CCn1c(N2CCC[C@@H](N)C2)nc2c1c(=O)n(CC(=O)c1ccccc1)c(=O)n2C
[1]
  IC50: 0.025 µM

## CC(C)=CCn1c(N2CCC[C@H](N)C2)nc2c1c(=O)n(Cc1nccc3ccccc13)c(=O)n2C
[1]
  IC50: 0.026 µM
hERG (KCNH2)
  residual activity at 1 µM: 51%

## CC#CCn1c(N2CCC[C@@H](N)C2)nc2c1c(=O)n(CC(=O)c1ccccc1OCC(=O)NC)c(=O)n2C
[1]
  IC50: 1.17 µM
hERG (KCNH2)
  residual activity at 1 µM: 88%

## CC#CCn1c(N2CCC[C@@H](N)C2)nc2c1c(=O)n(Cc1ccc(OC)cc1)c(=O)n2C
[1]
  IC50: 0.518 µM
hERG (KCNH2)
  residual activity at 1 µM: 51%
